Screening data: PubChem BioAssay, several laboratories
This is a sample that favours compounds with a hit; in the whole collection about 3.8% have one here.
B2AR ag: human beta-2 adrenergic receptor agonism by FAP. Am2.2-beta2AR cells, FAP receptor internalization, flow cytometry. response, % (concentration not given with the values). hit rate 0.43% among 340,000. AID 504454;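 active = response above a set limit, near 3 SD of response in nonfluorescent compounds, cut at about 42% in these data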
Target sequence (P07550 whole entry, looked up): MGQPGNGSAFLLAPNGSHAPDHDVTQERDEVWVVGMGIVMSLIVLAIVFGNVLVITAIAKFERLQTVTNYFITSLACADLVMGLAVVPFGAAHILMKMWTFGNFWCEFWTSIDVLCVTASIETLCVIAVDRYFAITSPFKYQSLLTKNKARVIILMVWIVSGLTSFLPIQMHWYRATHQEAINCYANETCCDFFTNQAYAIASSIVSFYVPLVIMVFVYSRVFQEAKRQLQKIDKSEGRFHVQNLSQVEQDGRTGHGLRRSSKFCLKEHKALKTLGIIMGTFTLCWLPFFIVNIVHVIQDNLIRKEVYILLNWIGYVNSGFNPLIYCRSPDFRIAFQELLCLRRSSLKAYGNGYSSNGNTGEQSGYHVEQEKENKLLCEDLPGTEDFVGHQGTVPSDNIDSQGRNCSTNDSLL
V-ATPase pHluor: yeast V-ATPase proton transport regulation by pHLuorin; S. cerevisiae, pHLuorin cytosolic pH fluorescence; response, % at 10 µM; hit rate 0.37% among 350,000; AID 504577; in the data active = response mostly above about 7.3%, no sharp cut-off; inactive = mostly below about 5.4%; note: actives read high
MPTP block: inhibitors of mitochondrial permeability transition pore. isolated mouse mitochondria, Ca2+ swelling absorbance, 30 min. inhibition, % at 10 µM. hit rate 1.4% among 360,000. AID 602449;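 active = inhibition of 50% or more, scaled per plate between neutral and stimulator controls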;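 note: 0% = DMSO wells given calcium and 100% = 1 mM EGTA wells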
T cell HTS: T cell immune modulators affecting CD8 T cell-vesicle binding. 2C CD8+ T cell-vesicle binding, flow cytometry; hits give low values. AID 2052. hit rate 0.068% among 330,000. response (vesicle binding), % at 7 µM;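 active = response, share of CD8 T cells binding vesicles, and their 90th percentile fluorescence all below set limits, cut at about 80% in these data, passing the limit was not always enough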;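 note: values below 100% mean blocked vesicle binding to the CD8+ T cells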
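Test system: purified 2C TCR transgenic mouse naive CD8+ T cells. Probe or stimulus: QL9-peptide-loaded Drosophila micro-vesicles bearing Ld, ICAM-1 and B7-1. Incubation: binding step 1.5 h, 37 °C, antibody labelling 20 min, ice. Measured by: flow cytometry of vesicle-bound cells.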
rCAG RNA binder: molecules binding r(CAG) RNA repeats; r(CAG) RNA repeat, TO-PRO-1 dye displacement fluorescence; inhibition, % at 3 µM; hit rate 1.3% among 370,000;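 active = inhibition above the plate cutoff, the mean of all test compounds on that plate plus 3 SD, cut at about 35% in these data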;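 note: 0% = DMSO alone and 100% = 100 µM mitoxantrone as full dye displacement; higher means more dye released from RNA so lower well fluorescence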
Exocytosis inh: lytic granule exocytosis inhibition; TALL-104 LAMP-1 surface exposure, flow cytometry; cells stimulated with thapsigargin and PMA; inhibition, % at 10 µM; hit rate 0.66% among 360,000; AID 651702;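 active = inhibition above about 55%, limit read from the data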
* marks the source's active call; other numbers are inactive results.

For O=C(O)c1ccc(COc2ccc3ccccc3c2/C=C2/NC(=O)N(c3ccccc3)C2=O)cc1 the results were B2AR ag 0.3, V-ATPase pHluor 1.6, MPTP block 3.5, T cell HTS 421.4, rCAG RNA binder 73.7* and Exocytosis inh 29.8.
Screening c1ccc(CSc2ncnc3c2cnn3Cc2ccccc2)cc1 returned B2AR ag 8.7, V-ATPase pHluor 17.5*, MPTP block -0.1, T cell HTS 480.0, rCAG RNA binder 1.6 and Exocytosis inh 0.3.
For O=C(c1ccccc1)N1CC[C@H]2[C@H](CCCN2Cc2ccccc2)C1 the results were rCAG RNA binder 8.3.
`O=C(CCl)Nc1nc(-c2ccco2)c(-c2ccco2)s1` gave B2AR ag 9.7, V-ATPase pHluor -3.2, MPTP block 1.7, T cell HTS 184.1, rCAG RNA binder 14.3 and Exocytosis inh -7.9.
`[O-][n+]1c(/C=C/c2ccccc2)ccc2ccccc21` gave B2AR ag 23.6, V-ATPase pHluor 8.2, MPTP block 0.0, T cell HTS 173.5, rCAG RNA binder -2.1 and Exocytosis inh 86.9*.
For COC(=O)c1cc(-c2c(C)noc2C)c(=O)n2c1CCC2 the results were rCAG RNA binder 1.3.
COC(=O)[C@H]1C[C@@]2(n3ccc4ccccc43)c3ccccc3N(S(=O)(=O)c3ccccc3)[C@H]2N1 was read as rCAG RNA binder 3.9.
COc1ccc(CCn2c(=N)c(C(=O)NC3CCCC3)cc3c(=O)n4cccc(C)c4nc32)cc1 was read as B2AR ag 11.1, V-ATPase pHluor 5.4, MPTP block 0.7, T cell HTS 516.0, rCAG RNA binder 11.5 and Exocytosis inh 42.5.
For COc1ccc(CNS(=O)(=O)/C=C/c2ccc(OC)cc2CNC(=O)OC(C)(C)C)cc1 the results were rCAG RNA binder -0.5.
`Cc1ccc(S(=O)(=O)N(CC(=O)N2CCC(C(N)=O)CC2)c2cccc(C(F)(F)F)c2)cc1` gave B2AR ag -3.9, V-ATPase pHluor 0.3, MPTP block -5.2, T cell HTS 192.7, rCAG RNA binder -0.4 and Exocytosis inh -2.7.
Screening O=c1oc(-c2ccccc2F)nc2c1cnn2-c1ccccc1 returned B2AR ag 4.8, V-ATPase pHluor 0.0, MPTP block 1.0, T cell HTS 258.6, rCAG RNA binder 0.3 and Exocytosis inh 84.5*.
For O=c1cc(O)c2sc(Nc3ccc(F)c(Cl)c3)nc2[nH]1 the results were B2AR ag 3.6, V-ATPase pHluor 0.8, MPTP block -1.1, T cell HTS 375.5, rCAG RNA binder 35.1* and Exocytosis inh -1.6.
For O=C(OCc1nnc(-c2ccc([N+](=O)[O-])cc2)o1)c1ccc(F)c(S(=O)(=O)N2CCOCC2)c1 the results were B2AR ag 6.7, V-ATPase pHluor 17.2*, MPTP block -0.7, rCAG RNA binder 0.5 and Exocytosis inh -3.1.
Screening Cc1nc(COC(=O)c2cc(O)c3ccccc3c2O)cs1 returned B2AR ag 2.4, V-ATPase pHluor 0.4, MPTP block 7.3, rCAG RNA binder 10.0 and Exocytosis inh 64.4*.
Screening COc1ccc(CCNC(=O)/C(C#N)=C2\N=C(NC(=O)c3ccco3)c3ccccc32)cc1 returned B2AR ag 31.7, V-ATPase pHluor -0.4, MPTP block 6.7, T cell HTS 405.3, rCAG RNA binder 2.0 and Exocytosis inh 83.5*.
Screening CC(C)(C)c1nc(Sc2ccc([N+](=O)[O-])cn2)n[nH]1 returned B2AR ag 7.5, V-ATPase pHluor -4.8, MPTP block 0.5, T cell HTS 332.0, rCAG RNA binder 0.2 and Exocytosis inh -0.1.
Screening O=C(NCCc1ccccc1Cl)[C@@H]1CCCN1C(=O)[C@@H](NC(=O)N1CCOCC1)C1CCCCC1 returned rCAG RNA binder -2.3.
Screening O=C(NC1CCCCN(Cc2ccc(Cl)cc2)C1=O)c1ccc2ccccc2c1 (stereo not drawn) returned rCAG RNA binder 1.8.
For CCOC(=O)c1nc2sc3c(c2c(=O)[nH]1)CCC(C)C3 (stereo not drawn) the results were B2AR ag 56.2*, V-ATPase pHluor -1.2, MPTP block 1.4, T cell HTS 200.2, rCAG RNA binder 1.9 and Exocytosis inh -4.4.
